One may read the IC50 as the point on the concentration scale where inhibition reaches its midpoint. A high value points to a need for much substance. As a reminder, the inhibition is the drop in the measured response relative to a control, in per cent. The low end stands for a weak effect, the high end for a strong effect.

Experiment [1] concerns MCF7. The experiment is described as follows: Induction of apoptosis in human MCF7 cells assessed as late apoptotic cells level at cytotoxic IC50 level after 24 hrs by Annexin V/PI dual staining based flow cytometry (reference value: 1.52 %). In kind it is functional. For orientation: In flow cytometry, cells or beads pass a laser one at a time.
Experiment [2] concerns MCF7. In words: Cytotoxicity against human MCF7 cells after 24 hrs by MTT assay. To be noted: MCF7, 24 h, in the assay text read “XTT assay” for “MTT assay”. In kind it is functional, cell-based. In outline: (§1)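 Cells grown in RPMI with fetal calf serum, penicillin/streptomycin, 37 °C, 5% CO2. Seeded 2 × 10^4 cells/well, then 24 h. Medium replaced with compound at 3.9–500 µg/ml (DMSO stocks diluted in medium, final DMSO under 0.1%). XTT read-out of mitochondrial activity: 3 h at 37 °C, OD 480 nm (reference 680 nm). IC50 by non-linear regression; duplicate experiments; cisplatin positive control.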
On the technique in general: Tetrazolium assays rely on reduction of a dye to a coloured formazan, in cell work by metabolically active cells.

For experiment [3], the system named is MCF7. The experiment is described as follows: Induction of apoptosis in human MCF7 cells assessed as early apoptotic cells level at cytotoxic IC50 level after 24 hrs by Annexin V/PI dual staining based flow cytometry (reference value: 0.46%). In kind it is functional.
Experiment [4] relates to MCF7. The experiment is described as follows: Inhibition of DNA synthesis in human MCF7 cells at 22.09 ug/ml after 48 hrs by 5-bromo-20-deoxy-uridine incorporation method. In kind it is functional. To be noted: MCF7, 48 h. In outline:
(§2)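 MCF-7 seeded at 2 × 10^4 cells/well and exposed to compound for 48 h at the stated concentration. BrdU added for 2 h at 37 °C, then anti-BrdU-POD for 90 min, PBS washes and colorimetric substrate. Inhibition taken relative to untreated control absorbance (set as 0%). Means of two independent experiments ± SD of four wells.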

Experiment [5] relates to MCF7. In words: Induction of apoptosis in human MCF7 cells assessed as necrotic cells level at cytotoxic IC50 level after 24 hrs by Annexin V/PI dual staining based flow cytometry (reference value: 3.66 %). In kind it is functional.
The subject of experiment [6] is MCF7. The experiment is described as follows: Induction of apoptosis in human MCF7 cells assessed as viable cells level at cytotoxic IC50 level after 24 hrs by Annexin V/PI dual staining based flow cytometry (reference value: 94.36 %). In kind it is functional.
Experiment [7] in a line: Cytotoxicity against mouse NIH/3T3 cells after 24 hrs by MTT assay. In kind it is cell-based. To be noted: NIH3T3, 24 h, in the assay text read “XTT assay” for “MTT assay”. In short, it runs like this:
as §1

The test system of experiment [8] is MCF7. The experiment is described as follows: Inhibition of DNA synthesis in human MCF7 cells at 44.18 ug/ml after 48 hrs by 5-bromo-20-deoxy-uridine incorporation method. In kind it is functional. To be noted: MCF7, 48 h. In short, it runs like this: as §2
The test system of experiment [9] is MCF7. The experiment is described as follows: Inhibition of DNA synthesis in human MCF7 cells at 2 times cytotoxic IC50 level after 24 hrs by 5-bromo-20-deoxy-uridine incorporation method. In kind it is functional. In short, it runs like this:
(§3)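 BrdU ELISA on MCF-7 seeded at 2 × 10^4 cells/well. Compounds given at IC50/2, IC50 and 2 × IC50 (from the XTT assay) for 24 h or 48 h. BrdU added for 2 h at 37 °C, then anti-BrdU-POD for 90 min, three PBS washes and colorimetric substrate. Untreated control absorbance set as 0% inhibition. Means of two independent experiments ± SD of four wells; cisplatin positive control.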

For experiment [10], the system named is MCF7. The experiment is described as follows: Inhibition of DNA synthesis in human MCF7 cells at 30.63 ug/ml after 48 hrs by 5-bromo-20-deoxy-uridine incorporation method. In kind it is functional. To be noted: MCF7, 48 h. In short, it runs like this: as §2
The test system of experiment [11] is MCF7. The experiment is described as follows: Inhibition of DNA synthesis in human MCF7 cells at 0.5 times cytotoxic IC50 level after 24 hrs by 5-bromo-20-deoxy-uridine incorporation method. In kind it is functional. In outline:
as §3

Experiment [12] has as its system MCF7. The experiment is described as follows: Inhibition of DNA synthesis in human MCF7 cells at cytotoxic IC50 level after 24 hrs by 5-bromo-20-deoxy-uridine incorporation method. In kind it is functional. In short, it runs like this: as §3
For experiment [13], the system named is MCF7. In words: Inhibition of DNA synthesis in human MCF7 cells at 15.32 ug/ml after 48 hrs by 5-bromo-20-deoxy-uridine incorporation method. In kind it is functional. To be noted: MCF7, 48 h. In short, it runs like this: as §2
For experiment [14], the system named is MCF7. In words: Inhibition of DNA synthesis in human MCF7 cells at 61.26 ug/ml after 48 hrs by 5-bromo-20-deoxy-uridine incorporation method. To be noted: MCF7, 48 h. In kind it is functional. In short, it runs like this:
as §2

As for `COc1ccccc1N1CCN(CC(=O)N2CCN(c3nnc(-c4ccc(C)cc4)c(-c4ccc(C)cc4)n3)CC2)CC1`, the Activity was 5.8% in the experiment with MCF7 [1], 2.6% in the experiment on MCF7 [3], 28.2% in the experiment on MCF7 [5] and 63.4% in the experiment with MCF7 [6]. Besides, the figures for the IC50 (in the experiment on MCF7 [2]; in experiment [7]) were 59.4 µM and 133 µM, respectively. This compound also displayed an inhibition at 22.09 µg/mL with MCF7 [4] of 78.5%. Besides, the inhibition at 44.18 µg/mL in the experiment on MCF7 [8] was 78.7%.
Turning to `COc1ccc(N2CCN(CC(=O)N3CCN(c4nnc(-c5ccc(C)cc5)c(-c5ccc(C)cc5)n4)CC3)CC2)cc1`, the Activity with MCF7 [1] turned out to be 6.2%; with MCF7 [3] it was 0.6%; in the experiment with MCF7 [5], 26.7%; in the experiment with MCF7 [6], 66.5%. For the same compound, the “inhibition (INH)” value in the experiment with MCF7 [9] came to 88.52%; in the experiment on MCF7 [11], 56.94%; with MCF7 [12], 77.82%. In addition, the IC50 in the experiment on MCF7 [2] turned out to be 53 µM; in experiment [7] it was 116 µM. Moreover, 30.63 µg/mL produced 86% inhibition in the experiment on MCF7 [10]. In addition, testing at 15.32 µg/mL in the experiment on MCF7 [13] gave an inhibition of 76.7%. In the experiment on MCF7 [14], this compound gave an inhibition at 61.26 µg/mL of 88.9%.

For the origin of these results see ChEMBL document CHEMBL3351961, “In vitro antitumor activity evaluation of some 1,2,4-triazine derivatives bearing piperazine amide moiety against breast cancer cells” (Bioorg Med Chem, 2014).
